From ChEMBL document CHEMBL1139884, “Structure-based design, synthesis, and A-site rRNA cocrystal complexes of functionally novel aminoglycoside antibiotics: C2" ether analogues of paromomycin” (2007)
≈ marks a conversion by molar mass, not a printed value. Calls of active or inactive are those of the source. The rule behind the calls is not given here.

What was measured:
Escherichia coli = experiment: Antimicrobial activity against Escherichia coli ATCC 25922 after 20 to 24 hrs; assay type: functional
How it was run: (§1)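 Broth microdilution in duplicate; compound in 2.5% DMSO in water, overnight culture added to a final inoculum of about 10^2-10^3 CFU/well. Growth read as A595 after 20-24 h at 37°C, relative to a no-compound well. MIC reported as a range: complete inhibition at the higher concentration, viable cells at the lower. Ampicillin and tetracycline are the positive controls.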

Staphylococcus aureus [1] = experiment: Antimicrobial activity against Staphylococcus aureus ATCC 13709 after 20 to 24 hrs; assay type: functional; how it was run: as §1
Mus musculus [2] = experiment: Survival of Staphylococcus aureus Smith infected BALB/c mouse assessed as septicemia protection at 1.2 mg/kg, sc administered at 1 hr and 3 hrs postinfection after 2 weeks; assay type: functional, organism-based; parameters: dose 1.2 mg/kg
How it was run: (§2)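 Female Balb/c mice (16-18 g), acclimated one week, 10 per group. Infection IP with 0.5 mL of 10^6 S. aureus (mouse-passaged Smith strain) in 10% hog gastric mucin. Compound dissolved in water, given subcutaneously in 0.5 mL at 1 h and 3 h post-infection as serial 2-fold dilutions from 75 to 0.125 mg/kg. Amikacin and neomycin served as control groups. Moribund mice counted per group; observation over two weeks.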

Mus musculus [3] = experiment: Survival of Staphylococcus aureus Smith infected BALB/c mouse assessed as septicemia protection at 2.3 mg/kg, sc administered at 1 hr and 3 hrs postinfection after 2 weeks; assay type: functional, organism-based; parameters: dose 2.3 mg/kg; how it was run: as §2
Mus musculus [4] = experiment: Survival of Staphylococcus aureus Smith infected BALB/c mouse assessed as septicemia protection at 4.7 mg/kg, sc administered at 1 hr and 3 hrs postinfection after 2 weeks; assay type: functional, organism-based; parameters: dose 4.7 mg/kg; how it was run: as §2
Mus musculus [5] = experiment: Survival of Staphylococcus aureus Smith infected BALB/c mouse assessed as septicemia protection at 9.4 mg/kg, sc administered at 1 hr and 3 hrs postinfection after 2 weeks; assay type: functional, organism-based; parameters: dose 9.4 mg/kg; how it was run: as §2
Mus musculus [6] = experiment: Survival of Staphylococcus aureus Smith infected BALB/c mouse assessed as septicemia protection at 19 mg/kg, sc administered at 1 hr and 3 hrs postinfection after 2 weeks; assay type: functional, organism-based; parameters: dose 19 mg/kg; how it was run: as §2
Mus musculus [7] = experiment: Survival of Staphylococcus aureus Smith infected BALB/c mouse assessed as septicemia protection at 38 mg/kg, sc administered at 1 hr and 3 hrs postinfection after 2 weeks; assay type: functional, organism-based; parameters: dose 38 mg/kg; how it was run: as §2
Mus musculus [8] = experiment: Survival of Staphylococcus aureus Smith infected BALB/c mouse assessed as septicemia protection at 75 mg/kg, sc administered at 1 hr and 3 hrs postinfection after 2 weeks; assay type: functional, organism-based; parameters: dose 75 mg/kg; how it was run: as §2
Staphylococcus aureus [9] = experiment: Septicemia protection in Staphylococcus aureus Smith infected sc dosed BALB/c mouse after 2 weeks; assay type: functional; settings: 336 h; how it was run: as §2
Mus musculus [10] = experiment: Survival of Staphylococcus aureus Smith infected BALB/c mouse assessed as septicemia protection at 0.50 mg/kg, sc administered at 1 hr and 3 hrs postinfection after 2 weeks; assay type: functional, organism-based; parameters: dose 0.5 mg/kg; how it was run: as §2

SMILES	MIC (Escherichia coli)	MIC (Staphylococcus aureus [1])	further results
NC[C@@H]1O[C@H](O[C@H]2[C@@H](OCCNCc3cccnc3)[C@H](O[C@@H]3[C@@H](O)[C@H](N)C[C@H](N)[C@H]3O[C@H]3O[C@H](CO)[C@@H](O)[C@H](O)[C@H]3N)O[C@@H]2CO)[C@H](N)[C@@H](O)[C@@H]1O	12 µg/mL (≈ 16 µM)	< 1.5 µg/mL	Activity (Mus musculus [2]): Active; Activity (Mus musculus [3]): Active; Activity (Mus musculus [4]): Active; Activity (Mus musculus [5]): Active; Activity (Mus musculus [6]): Active; Activity (Mus musculus [7]): Active; Activity (Mus musculus [8]): Active
NC[C@@H]1O[C@H](O[C@H]2[C@@H](OCCNCc3ccnc(N)c3)[C@H](O[C@@H]3[C@@H](O)[C@H](N)C[C@H](N)[C@H]3O[C@H]3O[C@H](CO)[C@@H](O)[C@H](O)[C@H]3N)O[C@@H]2CO)[C@H](N)[C@@H](O)[C@@H]1O	6 µg/mL (≈ 7.84 µM)	0.6 µg/mL (≈ 0.784 µM)	–
CC(=O)N(CCO[C@H]1[C@H](O[C@@H]2[C@@H](O)[C@H](N)C[C@H](N)[C@H]2O[C@H]2O[C@H](CO)[C@@H](O)[C@H](O)[C@H]2N)O[C@H](CO)[C@H]1O[C@H]1O[C@@H](CN)[C@@H](O)[C@H](O)[C@H]1N)CCc1ccccc1	10 µg/mL (≈ 12.4 µM)	1 µg/mL (≈ 1.24 µM)	–
NC[C@@H]1O[C@H](O[C@H]2[C@@H](OCCNc3cnc4ccccc4c3)[C@H](O[C@@H]3[C@@H](O)[C@H](N)C[C@H](N)[C@H]3O[C@H]3O[C@H](CO)[C@@H](O)[C@H](O)[C@H]3N)O[C@@H]2CO)[C@H](N)[C@@H](O)[C@@H]1O	12 µg/mL (≈ 15.3 µM)	1 µg/mL (≈ 1.27 µM)	–
NC[C@@H]1O[C@H](O[C@H]2[C@@H](OCCNCCCCc3ccccc3)[C@H](O[C@@H]3[C@@H](O)[C@H](N)C[C@H](N)[C@H]3O[C@H]3O[C@H](CO)[C@@H](O)[C@H](O)[C@H]3N)O[C@@H]2CO)[C@H](N)[C@@H](O)[C@@H]1O	10 µg/mL (≈ 12.6 µM)	3 µg/mL (≈ 3.79 µM)	–
N[C@H]1[C@@H](O[C@H]2[C@H](O[C@@H]3O[C@H](CO)[C@@H](O)[C@H]3O)[C@@H](O)[C@H](N)C[C@@H]2N)O[C@H](CO)[C@@H](O)[C@@H]1O	> 100 µg/mL	> 100 µg/mL	–
NCCNCCO[C@H]1[C@H](O[C@@H]2[C@@H](O)[C@H](N)C[C@H](N)[C@H]2O[C@H]2O[C@H](CO)[C@@H](O)[C@H](O)[C@H]2N)O[C@H](CO)[C@H]1O[C@H]1O[C@@H](CN)[C@@H](O)[C@H](O)[C@H]1N	6 µg/mL (≈ 8.55 µM)	2 µg/mL (≈ 2.85 µM)	–
NC[C@@H]1O[C@H](O[C@H]2[C@@H](OCCNCCc3ccccc3)[C@H](O[C@@H]3[C@@H](O)[C@H](N)C[C@H](N)[C@H]3O[C@H]3O[C@H](CO)[C@@H](O)[C@H](O)[C@H]3N)O[C@@H]2CO)[C@H](N)[C@@H](O)[C@@H]1O	3 µg/mL (≈ 3.93 µM)	0.3 µg/mL (≈ 0.393 µM)	ED90 (Staphylococcus aureus [9]): 0.25 mg/kg; Activity (Mus musculus [10]): Active; Activity (Mus musculus [2]): Active; Activity (Mus musculus [4]): Active; Activity (Mus musculus [6]): Active; Activity (Mus musculus [7]): Active
N[C@H]1[C@@H](O[C@H]2[C@H](O[C@@H]3O[C@H](CO)[C@@H](O)[C@H]3OCCNCCc3ccccc3)[C@@H](O)[C@H](N)C[C@@H]2N)O[C@H](CO)[C@@H](O)[C@@H]1O	> 100 µg/mL	12 µg/mL (≈ 19.9 µM)	–
NC[C@@H]1O[C@H](O[C@H]2[C@@H](OCCNCCN3C(=O)c4cccc5cccc(c45)C3=O)[C@H](O[C@@H]3[C@@H](O)[C@H](N)C[C@H](N)[C@H]3O[C@H]3O[C@H](CO)[C@@H](O)[C@H](O)[C@H]3N)O[C@@H]2CO)[C@H](N)[C@@H](O)[C@@H]1O	> 40 µg/mL	10 µg/mL (≈ 11.3 µM)	–
NC[C@@H]1O[C@H](O[C@H]2[C@@H](OCCNc3ccccc3)[C@H](O[C@@H]3[C@@H](O)[C@H](N)C[C@H](N)[C@H]3O[C@H]3O[C@H](CO)[C@@H](O)[C@H](O)[C@H]3N)O[C@@H]2CO)[C@H](N)[C@@H](O)[C@@H]1O	50 µg/mL (≈ 68 µM)	6 µg/mL (≈ 8.17 µM)	–
NC[C@@H]1O[C@H](O[C@H]2[C@@H](OCCNc3cccnc3)[C@H](O[C@@H]3[C@@H](O)[C@H](N)C[C@H](N)[C@H]3O[C@H]3O[C@H](CO)[C@@H](O)[C@H](O)[C@H]3N)O[C@@H]2CO)[C@H](N)[C@@H](O)[C@@H]1O	12 µg/mL (≈ 16.3 µM)	< 1.5 µg/mL	–
NC[C@@H]1O[C@H](O[C@H]2[C@@H](OCCNCc3ccccc3)[C@H](O[C@@H]3[C@@H](O)[C@H](N)C[C@H](N)[C@H]3O[C@H]3O[C@H](CO)[C@@H](O)[C@H](O)[C@H]3N)O[C@@H]2CO)[C@H](N)[C@@H](O)[C@@H]1O	3 µg/mL (≈ 4.01 µM)	3 µg/mL (≈ 4.01 µM)	–
NC[C@@H]1O[C@H](O[C@H]2[C@@H](OCCN(CCCc3ccccc3)CCc3ccccc3)[C@H](O[C@H]3C(O[C@H]4O[C@H](CO)[C@@H](O)[C@H](O)[C@H]4N)[C@@H](N)C[C@@H](N)[C@@H]3O)O[C@@H]2CO)[C@H](N)[C@@H](O)[C@@H]1O (stereo partly specified)	10 µg/mL (≈ 11.4 µM)	0.6 µg/mL (≈ 0.681 µM)	–
